Reference: ChEMBL document CHEMBL1817584, “Synthesis of novel fluconazoliums and their evaluation for antibacterial and antifungal activities” (2011)
≈ marks a conversion by molar mass, not a printed value.

Tests used:
[1] = tested on: Aspergillus fumigatus; assay: Antifungal activity against Aspergillus fumigatus ATCC 96918 after 24 hrs by twofold serial dilution method; format: functional; settings: ATCC 96918, 24 h
How it was run: (§1)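 A fungal spore suspension was made in sterile distilled water from a 1-day-old culture grown on Sabouraud agar, then tested against serial dilutions of compounds (DMSO stocks) to determine MIC.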

[2] = tested on: Bacillus; assay: Antibacterial activity against Bacillus proteus ATCC 13315 after 24 hrs by twofold serial dilution method; format: functional; settings: ATCC 13315, 24 h
How it was run: (§2)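 Each bacterial suspension was adjusted with sterile saline to 1 × 10⁵ CFU. Compounds were first dissolved in DMSO as stock solutions, then diluted in Mueller–Hinton broth in twofold steps (8, 4, 2, 1, 0.5, 0.25). Dilutions were inoculated and incubated at 37 °C for 24 h, and MIC was read. DMSO plus inoculum without drug served as a solvent control.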

[3] = tested on: Pseudomonas aeruginosa; assay: Antibacterial activity against Pseudomonas aeruginosa ATCC 27853 after 24 hrs by twofold serial dilution method; format: functional; settings: ATCC 27853, 24 h; how it was run: as §2
[4] = tested on: Staphylococcus aureus; assay: Antibacterial activity against Staphylococcus aureus ATCC 6538 after 24 hrs by twofold serial dilution method; format: functional; settings: ATCC 6538, 24 h; how it was run: as §2
[5] = tested on: Candida albicans; assay: Antifungal activity against Candida albicans ATCC 76615 after 24 hrs by twofold serial dilution method; format: functional; settings: ATCC 76615, 24 h; how it was run: as §1
[6] = tested on: Bacillus subtilis; assay: Antibacterial activity against Bacillus subtilis ATCC 21216 after 24 hrs by twofold serial dilution method; format: functional; settings: ATCC 21216, 24 h; how it was run: as §2
[7] = tested on: Staphylococcus aureus; assay: Antibacterial activity against methicillin-resistant Staphylococcus aureus N315 after 24 hrs by twofold serial dilution method; format: functional; settings: N315, 24 h
How it was run: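 Compounds were dissolved in DMSO as stock, then diluted twofold in Mueller–Hinton broth. Chloromycin and norfloxacin were run as reference drugs. The inoculum was adjusted in sterile saline to 1 × 10⁵ CFU, and a DMSO-plus-inoculum well served as solvent control. Plates were incubated at 37 °C for 24 h and read as MIC.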

[8] = tested on: Escherichia coli; assay: Antibacterial activity against Escherichia coli ATCC 8099 after 24 hrs by twofold serial dilution method; format: functional; settings: ATCC 8099, 24 h; how it was run: as §2
[9] = tested on: Aspergillus fumigatus; assay: Ratio of Fluconazole MIC to compound MIC for Aspergillus fumigatus ATCC 96918
[10] = tested on: Bacillus; assay: Ratio of Chloromycin MIC to compound MIC for Bacillus proteus ATCC 13315; format: functional
[11] = tested on: Escherichia coli; assay: Ratio of Chloromycin MIC to compound MIC for Escherichia coli ATCC 8099; format: functional

SMILES	MIC [1]	MIC [2]	MIC [3]	MIC [4]	MIC [5]	MIC [6]	MIC [7]	MIC [8]	Ratio [9]	Ratio [10]	Ratio [11]
OC(Cn1c[n+](Cc2cccc(Cl)c2)cn1)(Cn1c[n+](Cc2cccc(Cl)c2)cn1)c1ccc(F)cc1F.[Cl-].[Cl-]	256 µg/mL	128 µg/mL	64 µg/mL	4 µg/mL	4 µg/mL	64 µg/mL	32 µg/mL	32 µg/mL			
BrCCOc1ccc2ccccc2c1	> 256 µg/mL	> 256 µg/mL	> 256 µg/mL	256 µg/mL (≈ 1020 µM)	> 256 µg/mL	> 256 µg/mL	> 256 µg/mL	256 µg/mL (≈ 1020 µM)			
O=[N+]([O-])c1ccc(C[n+]2cnn(CC(O)(Cn3c[n+](Cc4ccc([N+](=O)[O-])cc4)cn3)c3ccc(F)cc3F)c2)cc1.[Br-].[Br-]	128 µg/mL	128 µg/mL	128 µg/mL	64 µg/mL	128 µg/mL	128 µg/mL	256 µg/mL	64 µg/mL			
CCCC[n+]1cnn(CC(O)(Cn2c[n+](CCCC)cn2)c2ccc(F)cc2F)c1.[Br-].[Br-]	> 256 µg/mL	256 µg/mL	256 µg/mL	> 256 µg/mL	128 µg/mL	> 256 µg/mL	> 256 µg/mL	128 µg/mL			
Cc1cccc(C[n+]2cnn(CC(O)(Cn3c[n+](Cc4cccc(C)c4)cn3)c3ccc(F)cc3F)c2)c1.[Br-].[Br-]	256 µg/mL	256 µg/mL	256 µg/mL	16 µg/mL	64 µg/mL	256 µg/mL	256 µg/mL	128 µg/mL			
O=C1c2cccc3c(Br)ccc(c23)C(=O)N1CCCCCC[n+]1cnn(CC(O)(Cn2c[n+](CCCCCCN3C(=O)c4cccc5c(Br)ccc(c45)C3=O)cn2)c2ccc(F)cc2F)c1.[Br-].[Br-]	32 µg/mL	64 µg/mL	32 µg/mL	8 µg/mL	16 µg/mL	64 µg/mL	16 µg/mL	8 µg/mL	8		
O=C1c2cccc3c(Br)ccc(c23)C(=O)N1CCCCCCn1cncn1	> 256 µg/mL	> 256 µg/mL	> 256 µg/mL	> 256 µg/mL	> 256 µg/mL	> 256 µg/mL	> 256 µg/mL	> 256 µg/mL			
CCCCCCCCCCCCCCCC[n+]1cnn(CC(O)(Cn2c[n+](CCCCCCCCCCCCCCCC)cn2)c2ccc(F)cc2F)c1.[Br-].[Br-]	> 256 µg/mL	256 µg/mL	128 µg/mL	8 µg/mL	4 µg/mL	128 µg/mL	128 µg/mL	8 µg/mL			
Fc1ccc(Cn2c[n+](CCOc3ccc4ccccc4c3)cn2)c(F)c1.[Br-]	128 µg/mL	16 µg/mL	8 µg/mL	16 µg/mL	32 µg/mL	64 µg/mL	64 µg/mL	8 µg/mL			
OC(Cn1c[n+](Cc2ccc(Cl)cc2Cl)cn1)(Cn1c[n+](Cc2ccc(Cl)cc2Cl)cn1)c1ccc(F)cc1F.[Cl-].[Cl-]	128 µg/mL	0.5 µg/mL	4 µg/mL	8 µg/mL	16 µg/mL	16 µg/mL	4 µg/mL	4 µg/mL		32	
OC(Cn1c[n+](Cc2ccc(Cl)cc2)cn1)(Cn1c[n+](Cc2ccc(Cl)cc2)cn1)c1ccc(F)cc1F.[Cl-].[Cl-]	64 µg/mL	256 µg/mL	16 µg/mL	64 µg/mL	256 µg/mL	256 µg/mL	> 256 µg/mL	256 µg/mL			
OC(Cn1c[n+](Cc2ccccc2Cl)cn1)(Cn1c[n+](Cc2ccccc2Cl)cn1)c1ccc(F)cc1F.[Cl-].[Cl-]	32 µg/mL	8 µg/mL	> 256 µg/mL	32 µg/mL	128 µg/mL	256 µg/mL	256 µg/mL	128 µg/mL			
OC(Cn1c[n+](Cc2ccc(F)cc2F)cn1)(Cn1c[n+](Cc2ccc(F)cc2F)cn1)c1ccc(F)cc1F.[Br-].[Br-]	> 256 µg/mL	128 µg/mL	> 256 µg/mL	64 µg/mL	128 µg/mL	256 µg/mL	256 µg/mL	64 µg/mL			
F[P-](F)(F)(F)(F)F.F[P-](F)(F)(F)(F)F.OC(Cn1c[n+](Cc2ccc(Cl)cc2Cl)cn1)(Cn1c[n+](Cc2ccc(Cl)cc2Cl)cn1)c1ccc(F)cc1F	256 µg/mL	1 µg/mL	64 µg/mL	32 µg/mL	128 µg/mL	32 µg/mL	32 µg/mL	≤ 0.25 µg/mL			256
O=C1c2cccc3c(Br)ccc(c23)C(=O)N1CCCBr	128 µg/mL (≈ 322 µM)	> 256 µg/mL	> 256 µg/mL	128 µg/mL (≈ 322 µM)	> 256 µg/mL	> 256 µg/mL	> 256 µg/mL	256 µg/mL (≈ 645 µM)			
O=C1c2cccc3c(Br)ccc(c23)C(=O)N1CCC[n+]1cnn(CC(O)(Cn2c[n+](CCCN3C(=O)c4cccc5c(Br)ccc(c45)C3=O)cn2)c2ccc(F)cc2F)c1.[Br-].[Br-]	16 µg/mL	32 µg/mL	16 µg/mL	8 µg/mL	8 µg/mL	64 µg/mL	4 µg/mL	8 µg/mL	8		
CCCCCCCCCCCC[n+]1cnn(CC(O)(Cn2c[n+](CCCCCCCCCCCC)cn2)c2ccc(F)cc2F)c1.[Br-].[Br-]	> 256 µg/mL	8 µg/mL	8 µg/mL	2 µg/mL	2 µg/mL	> 256 µg/mL	32 µg/mL	2 µg/mL			
Fc1ccc(Cn2cncn2)c(F)c1	> 256 µg/mL	> 256 µg/mL	> 256 µg/mL	> 256 µg/mL	> 256 µg/mL	> 256 µg/mL	> 256 µg/mL	> 256 µg/mL			
OC(Cn1c[n+](Cc2ccc(Cl)c(Cl)c2)cn1)(Cn1c[n+](Cc2ccc(Cl)c(Cl)c2)cn1)c1ccc(F)cc1F.[Cl-].[Cl-]	128 µg/mL	8 µg/mL	16 µg/mL	8 µg/mL	4 µg/mL	32 µg/mL	64 µg/mL	32 µg/mL			
OC(Cn1c[n+](Cc2ccc(Cl)cc2Cl)cn1)(Cn1c[n+](Cc2ccc(Cl)cc2Cl)cn1)c1ccc(F)cc1F.[I-].[I-]	32 µg/mL	4 µg/mL	32 µg/mL	16 µg/mL	64 µg/mL	64 µg/mL	64 µg/mL	4 µg/mL			
OC(Cn1c[n+](Cc2ccccc2)cn1)(Cn1c[n+](Cc2ccccc2)cn1)c1ccc(F)cc1F.[Br-].[Br-]	128 µg/mL	128 µg/mL	128 µg/mL	256 µg/mL	256 µg/mL	256 µg/mL	128 µg/mL	256 µg/mL			
OC(Cn1c[n+](Cc2ccc(Cl)cc2Cl)cn1)(Cn1c[n+](Cc2ccc(Cl)cc2Cl)cn1)c1ccc(F)cc1F.[Br-].[Br-]	128 µg/mL	4 µg/mL	64 µg/mL	64 µg/mL	64 µg/mL	32 µg/mL	64 µg/mL	16 µg/mL			
CCn1cc(C(=O)O)c(=O)c2cc(F)c(N3CCNCC3)cc21 [NORFLOXACIN]		1 µg/mL (≈ 3.13 µM)	2 µg/mL (≈ 6.26 µM)	8 µg/mL (≈ 25.1 µM)		1 µg/mL (≈ 3.13 µM)	1 µg/mL (≈ 3.13 µM)	0.5 µg/mL (≈ 1.57 µM)			
O=C1c2cccc3c(Br)ccc(c23)C(=O)N1CCCCCCBr	256 µg/mL (≈ 583 µM)	> 256 µg/mL	> 256 µg/mL	256 µg/mL (≈ 583 µM)	> 256 µg/mL	> 256 µg/mL	> 256 µg/mL	> 256 µg/mL			
OC(Cn1cncn1)(Cn1cncn1)c1ccc(F)cc1F [FLUCONAZOLE]	256 µg/mL (≈ 836 µM)				0.5 µg/mL (≈ 1.63 µM)						
O=C1c2cccc3c(Br)ccc(c23)C(=O)N1CCCCCCn1c[n+](Cc2ccc(F)cc2F)cn1.[Br-]	64 µg/mL	16 µg/mL	8 µg/mL	16 µg/mL	64 µg/mL	128 µg/mL	64 µg/mL	32 µg/mL			
Fc1ccc(Cn2c[n+](Cc3ccc(Cl)cc3Cl)cn2)c(F)c1.[Br-]	> 256 µg/mL	64 µg/mL	128 µg/mL	> 256 µg/mL	> 256 µg/mL	128 µg/mL	> 256 µg/mL	128 µg/mL			
CCCCCCCC[n+]1cnn(Cc2ccc(F)cc2F)c1.[Br-]	32 µg/mL	8 µg/mL	16 µg/mL	8 µg/mL	32 µg/mL	64 µg/mL	16 µg/mL	16 µg/mL			
